Data taken from ChEMBL document CHEMBL1149038 (J Nat Prod, 1994).

Tests used:
[1] = biological target: Protein kinase C beta type (Homo sapiens, UniProt P05771); experiment: Inhibition of PKC beta2
Summary of the method: (§1)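 Purified PKC isoenzyme (20 ng) starts the reaction. Mix: phosphatidylserine 40 µg/ml/diacylglycerol 1.76 µg/ml vesicles, 20 mM HEPES pH 7.5, 10 mM MgCl2, 200 µg/ml histone substrate, 100 µM CaCl2, 47.5 µM EGTA, 20 µM [32P]ATP; compounds in DMSO. 10 min at 30°, stopped with cold TCA plus BSA, precipitate filtered and scintillation-counted.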

[2] = biological target: T1, Protein kinase C epsilon type (Homo sapiens, UniProt Q02156); experiment: Inhibition of PKC epsilon; summary of the method: as §1
T1 sequence (Q02156 whole entry): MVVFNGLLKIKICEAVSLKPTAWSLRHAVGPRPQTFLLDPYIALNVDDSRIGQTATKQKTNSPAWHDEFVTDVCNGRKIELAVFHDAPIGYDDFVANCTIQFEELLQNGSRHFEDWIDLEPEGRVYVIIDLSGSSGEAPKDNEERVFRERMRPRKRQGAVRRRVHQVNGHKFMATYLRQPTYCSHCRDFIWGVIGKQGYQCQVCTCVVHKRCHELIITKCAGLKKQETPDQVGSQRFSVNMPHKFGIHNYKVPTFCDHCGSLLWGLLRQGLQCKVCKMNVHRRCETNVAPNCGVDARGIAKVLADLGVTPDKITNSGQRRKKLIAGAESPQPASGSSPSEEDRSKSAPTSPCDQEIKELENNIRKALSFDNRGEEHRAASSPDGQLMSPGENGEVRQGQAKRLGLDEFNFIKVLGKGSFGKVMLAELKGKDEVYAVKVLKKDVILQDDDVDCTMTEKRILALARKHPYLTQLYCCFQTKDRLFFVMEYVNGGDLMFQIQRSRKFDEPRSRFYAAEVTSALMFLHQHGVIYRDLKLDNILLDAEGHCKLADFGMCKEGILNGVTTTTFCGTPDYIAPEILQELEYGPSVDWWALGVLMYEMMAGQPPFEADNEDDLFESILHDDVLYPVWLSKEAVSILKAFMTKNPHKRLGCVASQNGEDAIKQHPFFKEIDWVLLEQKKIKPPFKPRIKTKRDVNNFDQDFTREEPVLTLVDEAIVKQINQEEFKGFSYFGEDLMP

[3] = Therapeutic index, IC50 for human H9 cells to EC50 for HIV1 3B; assay type: cell-based; conditions: read-out: Ratio IC50/EC50
[4] = tested on: Human immunodeficiency virus 1; experiment: Antiviral activity against HIV1 3B in human H9 cells assessed as inhibition of viral replication after 3 days by p24 antigen capture assay; assay type: functional, organism-based; conditions: Human immunodeficiency virus 1, 3B, H9, 72 h
Summary of the method: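 H9 lymphocytes (1 × 10^7 cells/ml) exposed to HIV-1 IIIB for 1 h at 37°, washed free of unadsorbed virus, resuspended at […] and mixed with an equal volume of compound dilution; 3 days at 37°. Infection read by p24 antigen capture, at four concentrations relative to infected untreated cultures; EC50 = concentration inhibiting replication by 50%.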

[5] = biological target: Protein kinase C delta type (Homo sapiens, UniProt Q05655); experiment: Inhibition of PKC delta; summary of the method: as §1
Protein kinase C delta type, sequence (Q05655 whole entry): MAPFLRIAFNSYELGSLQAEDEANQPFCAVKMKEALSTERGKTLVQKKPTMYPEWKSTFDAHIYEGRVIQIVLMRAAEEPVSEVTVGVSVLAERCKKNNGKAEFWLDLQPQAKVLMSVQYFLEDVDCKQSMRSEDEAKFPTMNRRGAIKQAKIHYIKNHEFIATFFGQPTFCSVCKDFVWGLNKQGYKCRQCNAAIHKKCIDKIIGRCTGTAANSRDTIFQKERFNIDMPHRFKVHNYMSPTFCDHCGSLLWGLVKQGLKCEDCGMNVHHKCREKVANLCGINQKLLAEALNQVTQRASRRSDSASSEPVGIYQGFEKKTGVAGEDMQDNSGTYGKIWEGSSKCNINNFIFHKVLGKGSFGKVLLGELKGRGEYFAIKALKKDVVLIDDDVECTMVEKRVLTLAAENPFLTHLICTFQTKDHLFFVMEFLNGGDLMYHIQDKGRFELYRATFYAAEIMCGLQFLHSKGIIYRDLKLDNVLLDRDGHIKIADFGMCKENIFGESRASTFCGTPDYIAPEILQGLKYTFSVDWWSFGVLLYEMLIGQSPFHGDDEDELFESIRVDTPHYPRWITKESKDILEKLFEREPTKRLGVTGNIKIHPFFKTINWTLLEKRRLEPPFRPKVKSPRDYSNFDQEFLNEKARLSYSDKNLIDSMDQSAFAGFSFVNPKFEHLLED

H9 = experiment: Cytotoxicity against human H9 cells after 3 days; assay type: cell-based; conditions: H9, 72 h
Summary of the method: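 Uninfected H9 lymphocytes cultured with an equal volume of compound dilution for 3 days at 37°. Cell density then counted; IC50 = concentration inhibiting lymphocyte growth by 50%.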

[6] = biological target: Protein kinase C gamma type (Homo sapiens, UniProt P05129); experiment: Inhibition of PKC gamma; summary of the method: as §1

Protein kinase C beta type, sequence (P05771 whole entry): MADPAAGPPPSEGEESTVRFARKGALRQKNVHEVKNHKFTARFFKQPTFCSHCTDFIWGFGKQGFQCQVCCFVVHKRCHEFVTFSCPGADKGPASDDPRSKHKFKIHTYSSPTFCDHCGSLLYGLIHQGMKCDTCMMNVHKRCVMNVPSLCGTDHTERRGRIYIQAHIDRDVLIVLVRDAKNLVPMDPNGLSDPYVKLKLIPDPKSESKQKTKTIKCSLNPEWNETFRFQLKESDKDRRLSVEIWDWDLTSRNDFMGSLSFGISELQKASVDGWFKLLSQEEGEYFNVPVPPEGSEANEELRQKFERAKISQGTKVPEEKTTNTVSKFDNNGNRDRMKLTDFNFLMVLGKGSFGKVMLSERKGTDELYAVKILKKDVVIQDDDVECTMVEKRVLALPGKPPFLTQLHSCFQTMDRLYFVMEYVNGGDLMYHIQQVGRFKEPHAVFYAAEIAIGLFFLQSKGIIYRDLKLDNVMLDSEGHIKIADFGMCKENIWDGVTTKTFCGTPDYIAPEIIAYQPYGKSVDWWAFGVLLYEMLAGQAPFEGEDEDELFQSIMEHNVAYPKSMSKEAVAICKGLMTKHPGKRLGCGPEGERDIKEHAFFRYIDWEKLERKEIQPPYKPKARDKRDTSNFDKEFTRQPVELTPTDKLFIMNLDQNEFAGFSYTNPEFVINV

Compound	IC50 [1] [µM]	IC50 [2] [µM]	selectivity ratio [3]	EC50 [4] [µM]	IC50 [5] [µM]	IC50 (H9) [µM]	IC50 [6] [µM]
Cc1cn([C@H]2C[C@H](N=[N+]=[N-])[C@@H](CO)O2)c(=O)[nH]c1=O [ZIDOVUDINE]	> 150	> 150					
CC(C)[C@@H]1CC[C@]2(C(=O)O)CC[C@]3(C)C(CCC4[C@@]5(C)CC[C@H](O)C(C)(C)C5CC[C@]43C)C12 (stereo partly drawn) [DIHYDROBETULINIC ACID]	> 150	> 150	14	0.9	46		
C=C(C)[C@@H]1CC[C@]2(C(=O)O)CC[C@]3(C)[C@H](CC[C@@H]4[C@@]5(C)CC[C@H](OC(C)=O)C(C)(C)[C@@H]5CC[C@]43C)[C@@H]12	> 150	> 150	0.8	25		20	
C=C(C)[C@@H]1CC[C@]2(C(=O)O)CC[C@]3(C)[C@H](CC[C@@H]4[C@@]5(C)CC[C@H](OC(=O)/C=C/C)C(C)(C)[C@@H]5CC[C@]43C)[C@@H]12	> 150	> 150	2.5	19		48	
C=C(C)[C@@H]1CC[C@]2(C(=O)O)CC[C@]3(C)[C@H](CC[C@@H]4[C@@]5(C)CC[C@H](O)C(C)(C)[C@@H]5CC[C@]43C)[C@@H]12 [BETULINIC ACID]	> 150	> 150		1.4			
CC(=O)[C@@H]1CC[C@]2(C(=O)O)CC[C@]3(C)[C@H](CC[C@@H]4[C@@]5(C)CC[C@H](O)C(C)(C)[C@@H]5CC[C@]43C)[C@@H]12 [PLATANIC ACID]	> 150	> 150	13	6.5		90	
C=C(C)[C@@H]1CC[C@]2(C(=O)O)CC[C@]3(C)[C@H](CC[C@@H]4[C@@]5(C)CC[C@H](OS(=O)(=O)O)C(C)(C)[C@@H]5CC[C@]43C)[C@@H]12	> 150	> 150	1.7	20		35	37
C=C(C)[C@@H]1CC[C@]2(C(=O)O)CC[C@]3(C)[C@H](CC[C@@H]4[C@@]5(C)CC[C@H](OC(=O)CCC(=O)O)C(C)(C)[C@@H]5CC[C@]43C)[C@@H]12	> 150	> 150	4	4	49	16	
C=C(C)[C@@H]1CC[C@]2(C(=O)O)CC[C@]3(C)[C@H](CC[C@@H]4[C@@]5(C)CC[C@H](OC(=O)c6ccccc6)C(C)(C)[C@@H]5CC[C@]43C)[C@@H]12	> 150	> 150	1	15		15	74
C=C(C)[C@@H]1CC[C@]2(CO)CC[C@]3(C)[C@H](CC[C@@H]4[C@@]5(C)CC[C@H](O)C(C)(C)[C@@H]5CC[C@]43C)[C@@H]12 [BETULIN]	> 150	> 150	1.9	23		45	
C=C(C)[C@@H]1CC[C@]2(C(=O)OCC(=O)OC)CC[C@]3(C)[C@H](CC[C@@H]4[C@@]5(C)CC[C@H](O)C(C)(C)[C@@H]5CC[C@]43C)[C@@H]12	> 150	> 150	1.5	17		26	
